# ChEMBL document CHEMBL3102798, “Stapled Vasoactive Intestinal Peptide (VIP) Derivatives Improve VPAC2 Agonism and Glucose-Dependent Insulin Secretion” (ACS Med Chem Lett, 2013)
# Activity calls are given as the source filed them. The rule behind the calls is not given here. Bridge positions count the residues as written; N and C are the ends. Peptide text beside a SMILES is read from it.
# Tests used:
# [1] = Stability of the compound in phosphate buffer assessed as compound remaining at pH 7.4 after 15 mins by LC-MS-MS analysis in presence of trypsin; assay type: ADME; conditions: phosphate buffer with trypsin, read-out: Stability
# [2] = Apparent passive permeability across apical to basolateral side in human Caco2 cells at 10 uM after 30 to 60 mins by LC/MS analysis; assay type: ADME, cell-based; conditions: Caco-2
# [3] = Half life in human at 3.3 pmol/kg/min, iv administered as infusion; assay type: ADME, organism-based; conditions: in vivo
# [4] = biological target: T1, Vasoactive intestinal polypeptide receptor 2 (Homo sapiens, UniProt P41587); test: Agonist activity at human VPAC2 expressed in CHO Flp-in cells assessed as accumulation of cAMP after 30 mins by TR-FRET assay; assay type: functional, cell-based
# T1 sequence (P41587 whole entry): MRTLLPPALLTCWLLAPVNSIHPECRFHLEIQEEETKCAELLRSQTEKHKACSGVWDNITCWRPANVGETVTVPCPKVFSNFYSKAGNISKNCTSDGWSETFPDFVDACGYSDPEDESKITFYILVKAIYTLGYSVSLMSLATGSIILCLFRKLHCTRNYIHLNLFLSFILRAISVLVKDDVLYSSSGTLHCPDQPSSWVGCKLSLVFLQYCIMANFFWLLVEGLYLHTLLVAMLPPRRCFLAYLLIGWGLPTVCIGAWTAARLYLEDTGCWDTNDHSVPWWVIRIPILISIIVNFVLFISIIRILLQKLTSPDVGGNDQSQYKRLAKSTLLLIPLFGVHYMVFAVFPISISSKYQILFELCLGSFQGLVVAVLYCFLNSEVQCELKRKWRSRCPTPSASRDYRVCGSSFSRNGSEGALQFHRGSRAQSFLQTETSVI
# Pancreatic islet [5] = test: Induction of 8 mM glucose-induced insulin secretion in Han Wistar rat pancreatic islets at 10 to 100 nM after 2 hrs by HTRF assay; assay type: functional
# Summary of the method: (§1)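 Isolated rat pancreatic islets were incubated with peptide in 8 mM glucose, and insulin secretion was measured. Data are mean ±SE (n > 3), and significance was tested against vehicle-treated samples.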
# Pancreatic islet [6] = test: Induction of 8 mM glucose-induced insulin secretion in Han Wistar rat pancreatic islets at 100 nM after 2 hrs by HTRF assay; assay type: functional; summary of the method: as §1
# Pancreatic islet [7] = test: Induction of 8 mM glucose-induced insulin secretion in Han Wistar rat pancreatic islets after 2 hrs by HTRF assay; assay type: functional
# Summary of the method: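 Isolated rat pancreatic islets were incubated with 8 mM glucose plus peptide over a range of concentrations, and secreted insulin was measured. Data are mean (±SE), n > 3, and were compared with vehicle-treated samples (p < 0.05, 0.01, 0.001).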
# Pancreatic islet [8] = test: Induction of 8 mM glucose-induced insulin secretion in Han Wistar rat pancreatic islets at 1 to 100 nM after 2 hrs by HTRF assay; assay type: functional; summary of the method: as §1
compound,measurement,setting,value
CC[C@H](C)[C@H](NC(=O)[C@H](CO)NC(=O)[C@H](CC(N)=O)NC(=O)[C@H](CC(C)C)NC(=O)[C@H](Cc1ccc(O)cc1)NC(=O)[C@H](CCCCN)NC(=O)[C@H](CCCCN)NC(=O)[C@@H](NC(=O)[C@H](C)NC(=O)[C@H](CCSC)NC(=O)[C@H](CCC(N)=O)NC(=O)[C@H](CCCCN)NC(=O)[C@H](CCCN=C(N)N)NC(=O)[C@H](CC(C)C)NC(=O)[C@H](CCCN=C(N)N)NC(=O)[C@@H](NC(=O)[C@H](Cc1ccc(O)cc1)NC(=O)[C@H](CC(N)=O)NC(=O)[C@H](CC(=O)O)NC(=O)[C@@H](NC(=O)[C@H](Cc1ccccc1)NC(=O)[C@@H](NC(=O)[C@H](C)NC(=O)[C@H](CC(=O)O)NC(=O)[C@H](CO)NC(=O)[C@@H](N)Cc1c[nH]cn1)C(C)C)[C@@H](C)O)[C@@H](C)O)C(C)C)C(=O)N[C@@H](CC(C)C)C(=O)N[C@@H](CC(N)=O)C(N)=O,remaining at 0.25 h,[1],0.5%
same,Papp A→B at 10 µM,[2],< 0.1 ×10⁻⁶ cm/s
same,half-life,[3],< 1 min
CC[C@H](C)[C@H](NC(=O)[C@H](CO)NC(=O)[C@H](CC(N)=O)NC(=O)[C@H](CC(C)C)NC(=O)[C@H](Cc1ccc(O)cc1)NC(=O)[C@H](CCCCN)NC(=O)[C@H](CCCCN)NC(=O)[C@@H](NC(=O)[C@H](C)NC(=O)[C@]1(C)CCCC/C=C\CCCC[C@](C)(NC(=O)[C@H](CCCNC(=N)N)NC(=O)[C@@H](NC(=O)[C@H](Cc2ccc(O)cc2)NC(=O)[C@H](CC(N)=O)NC(=O)[C@H](CC(=O)O)NC(=O)[C@@H](NC(=O)[C@H](Cc2ccccc2)NC(=O)[C@@H](NC(=O)[C@H](C)NC(=O)[C@H](CC(=O)O)NC(=O)[C@H](CO)NC(=O)[C@@H](N)Cc2cnc[nH]2)C(C)C)[C@@H](C)O)[C@@H](C)O)C(=O)N[C@@H](CCCNC(=N)N)C(=O)N[C@@H](CCCCN)C(=O)N[C@@H](CCC(N)=O)C(=O)N1)C(C)C)C(=O)N[C@@H](CC(C)C)C(=O)N[C@@H](CC(N)=O)C(=O)NCC(=O)N[C@@H](CCCCN)C(=O)O,remaining at 0.25 h,[1],1.5%
same,Papp A→B at 10 µM,[2],< 0.1 ×10⁻⁶ cm/s
same,EC50,[4],49 pM
same,Activity,Pancreatic islet [5],Active
C=CCCC[C@](C)(NC(=O)[C@H](CCC(N)=O)NC(=O)[C@H](CCCCN)NC(=O)[C@H](CCCNC(=N)N)NC(=O)[C@](C)(CCCC=C)NC(=O)[C@H](CCCNC(=N)N)NC(=O)[C@@H](NC(=O)[C@H](Cc1ccc(O)cc1)NC(=O)[C@H](CC(N)=O)NC(=O)[C@H](CC(=O)O)NC(=O)[C@@H](NC(=O)[C@H](Cc1ccccc1)NC(=O)[C@@H](NC(=O)[C@H](C)NC(=O)[C@H](CC(=O)O)NC(=O)[C@H](CO)NC(=O)[C@@H](N)Cc1cnc[nH]1)C(C)C)[C@@H](C)O)[C@@H](C)O)C(=O)N[C@@H](C)C(=O)N[C@H](C(=O)N[C@@H](CCCCN)C(=O)N[C@@H](CCCCN)C(=O)N[C@@H](Cc1ccc(O)cc1)C(=O)N[C@@H](CC(C)C)C(=O)N[C@@H](CC(N)=O)C(=O)N[C@@H](CO)C(=O)N[C@H](C(=O)N[C@@H](CC(C)C)C(=O)N[C@@H](CC(N)=O)C(=O)NCC(=O)N[C@@H](CCCCN)C(=O)O)[C@@H](C)CC)C(C)C,Activity,Pancreatic islet [6],Active
CC[C@H](C)[C@H](NC(=O)[C@H](CO)NC(=O)[C@H](CC(N)=O)NC(=O)[C@H](CC(C)C)NC(=O)[C@H](Cc1ccc(O)cc1)NC(=O)[C@H](CCCCN)NC(=O)[C@H](CCCCN)NC(=O)[C@@H](NC(=O)[C@H](C)NC(=O)[C@H](CCSC)NC(=O)[C@H](CCC(N)=O)NC(=O)[C@H](CCCCN)NC(=O)[C@H](CCCNC(=N)N)NC(=O)[C@H](CC(C)C)NC(=O)[C@H](CCCNC(=N)N)NC(=O)[C@@H](NC(=O)[C@H](Cc1ccc(O)cc1)NC(=O)[C@H](CC(N)=O)NC(=O)[C@H](CC(=O)O)NC(=O)[C@@H](NC(=O)[C@H](Cc1ccccc1)NC(=O)[C@@H](NC(=O)[C@H](C)NC(=O)[C@H](CC(=O)O)NC(=O)[C@H](CO)NC(=O)[C@@H](N)Cc1cnc[nH]1)C(C)C)[C@@H](C)O)[C@@H](C)O)C(C)C)C(=O)N[C@@H](CC(C)C)C(=O)N[C@@H](CC(N)=O)C(=O)O,Activity,Pancreatic islet [7],Dose-dependent effect
CC[C@H](C)[C@H](NC(=O)[C@H](Cc1ccccc1)NC(=O)[C@H](CCC(=O)O)NC(=O)[C@H](CCCCN)NC(=O)[C@H](C)NC(=O)[C@H](C)NC(=O)[C@H](CCC(N)=O)NC(=O)CNC(=O)[C@H](CCC(=O)O)NC(=O)[C@H](CC(C)C)NC(=O)[C@H](Cc1ccc(O)cc1)NC(=O)[C@H](CO)NC(=O)[C@H](CO)NC(=O)[C@@H](NC(=O)[C@H](CC(=O)O)NC(=O)[C@H](CO)NC(=O)[C@@H](NC(=O)[C@H](Cc1ccccc1)NC(=O)[C@@H](NC(=O)CNC(=O)[C@H](CCC(=O)O)NC(=O)[C@H](C)NC(=O)[C@@H](N)Cc1c[nH]cn1)[C@@H](C)O)[C@@H](C)O)C(C)C)C(=O)N[C@@H](C)C(=O)N[C@@H](Cc1c[nH]c2ccccc12)C(=O)N[C@@H](CC(C)C)C(=O)N[C@H](C(=O)N[C@@H](CCCCN)C(=O)NCC(=O)N[C@@H](CCCN=C(N)N)C(=O)NCC(=O)O)C(C)C,Activity,Pancreatic islet [7],Dose-dependent effect
CC[C@H](C)[C@H](NC(=O)[C@H](CO)NC(=O)[C@H](CC(N)=O)NC(=O)[C@H](CC(C)C)NC(=O)[C@H](Cc1ccc(O)cc1)NC(=O)[C@@H]1CCCCNC(=O)CC[C@H](NC(=O)[C@H](CCC(N)=O)NC(=O)[C@H](CCCCN)NC(=O)[C@H](CCCNC(=N)N)NC(=O)[C@H](CC(C)C)NC(=O)[C@H](CCCNC(=N)N)NC(=O)[C@@H](NC(=O)[C@H](Cc2ccc(O)cc2)NC(=O)[C@H](CC(N)=O)NC(=O)[C@H](CC(=O)O)NC(=O)[C@@H](NC(=O)[C@H](Cc2ccccc2)NC(=O)[C@@H](NC(=O)[C@H](C)NC(=O)[C@H](CC(=O)O)NC(=O)[C@H](CO)NC(=O)[C@@H](N)Cc2cnc[nH]2)C(C)C)[C@@H](C)O)[C@@H](C)O)C(=O)N[C@@H](C)C(=O)N[C@@H](C(C)C)C(=O)N[C@@H](CCCCN)C(=O)N1)C(=O)N[C@@H](CC(C)C)C(=O)N[C@@H](CC(N)=O)C(=O)NCC(=O)N[C@@H](CCCCN)C(=O)O (H-HSDAVFTDNYTRLRKQEAVKKYLNSILNGK-OH; lactam 17-21),remaining at 0.25 h,[1],0.4%
same,Papp A→B at 10 µM,[2],< 0.1 ×10⁻⁶ cm/s
same,EC50,[4],100 pM
same,Activity,Pancreatic islet [5],Active
H-HSDAVFTDNYTRLRKQEAVKKYLNSILNGK-OH,Activity,Pancreatic islet [6],Active
same,remaining at 0.25 h,[1],0.9%
same,Papp A→B at 10 µM,[2],< 0.1 ×10⁻⁶ cm/s
same,EC50,[4],380 pM
H-HSDAVFTDNYTRLRKQIAVKKYLNSILNGK-OH,Activity,Pancreatic islet [8],Active
